Measured values: ChEMBL document CHEMBL1141224, “Parallel solution-phase and microwave-assisted synthesis of new S-DABO derivatives endowed with subnanomolar anti-HIV-1 activity” (J Med Chem, 2005)
Active and inactive are the calls of the source. The calls are words filed in the database; no cut-off is given here.

Columns and labels:
[1] = tested on: Human immunodeficiency virus 1; test: Antiviral activity against HIV1 IRLL98 mutant strain infected MT4 cells by MTT method at 11 uM; type: functional; settings: Human immunodeficiency virus 1, IRLL98, MT4
How it was run: (§1)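 MT-4 cells infected with the mutant HIV-1 strain and treated with compound. Viable cells were measured by MTT colorimetric assay on day 5 post-infection. The value is the percent inhibition of HIV-induced cell death at the stated micromolar concentration. Values are the mean of at least two experiments.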

[2] = tested on: MT4; test: Cytotoxicity against MT4 cells by MTT method; type: functional; settings: Homo sapiens
How it was run: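 Mock-infected MT-4 cells exposed to graded drug concentrations. Viability assessed by MTT colorimetric method at day 5. CC50 is the concentration causing 50% death of noninfected cells. Mean of at least two experiments.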

[3] = tested on: Human immunodeficiency virus type 1 reverse transcriptase (Human immunodeficiency virus 1), Q72547 [K103N]; test: Inhibition of K103N mutant HIV1 reverse transcriptase by [3H]dTTP poly(rA)/oligo(dT) incorporation at 400 uM
How it was run: (§2)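 RNA-dependent DNA polymerase assay of recombinant RT at 5–10 nM. Template: poly(rA)/oligo(dT) (0.3 μM 3'-OH ends) with 10 μM [3H]-dTTP. Run 10 min at 37 °C with increasing inhibitor. TCA-precipitated product was counted on GF/C filters. Highest concentration tested was 400 μM.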

[4] = tested on: Human immunodeficiency virus 1; test: Antiviral activity against HIV1 K103N mutant strain infected MT4 cells by MTT method; type: functional, organism-based; settings: Human immunodeficiency virus 1, K103N
[5] = tested on: Human immunodeficiency virus type 1 reverse transcriptase (Human immunodeficiency virus 1), Q72547 [Y181I]; test: Inhibition of Y181I mutant HIV1 reverse transcriptase by [3H]dTTP poly(rA)/oligo(dT) incorporation at 400 uM; how it was run: as §2
[6] = tested on: Human immunodeficiency virus 1; test: Antiviral activity against HIV1 Y188L mutant strain infected MT4 cells by MTT method; type: functional, organism-based; settings: Human immunodeficiency virus 1, Y188L, MT4
[7] = tested on: Human immunodeficiency virus 1; test: Antiviral activity against wild type HIV1 NL4-3 infected MT4 cells by MTT method; type: functional, organism-based; settings: Human immunodeficiency virus 1, NL4-3, MT4
How it was run: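 MT-4 lymphoid cells infected with HIV-1 NL4-3 in the presence of graded drug concentrations. Viable cells counted by MTT colorimetric assay at day 5 post-infection. EC50 is the concentration protecting 50% of cells from HIV-induced death. Mean of at least two experiments.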

[8] = molecular target: Human immunodeficiency virus type 1 reverse transcriptase (Human immunodeficiency virus 1) (UniProt Q72547)
[9] = tested on: Human immunodeficiency virus 1; test: Antiviral activity against HIV1 K103N mutant strain infected MT4 cells by MTT method at 62 uM; type: functional; settings: Human immunodeficiency virus 1, K103N; how it was run: as §1
[10] = tested on: Human immunodeficiency virus 1; test: Antiviral activity against HIV1 IRLL98 mutant strain infected MT4 cells by MTT method; type: functional, organism-based; settings: Human immunodeficiency virus 1, IRLL98, MT4
How it was run: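 MT-4 cells infected with the HIV-1 mutant strain, or mock-infected for cytotoxicity, in the presence of a range of drug concentrations. Viable cells were counted by MTT colorimetric assay on day 5 post-infection. EC50 is the concentration that blocks 50% of HIV-induced cell death. Values are the mean of at least two experiments. IRLL98 carries RT mutations K101Q, Y181C and G190A, plus NRTI mutations.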

[11] = molecular target: Human immunodeficiency virus type 1 reverse transcriptase (Human immunodeficiency virus 1) (UniProt Q72547); test: Inhibition of wild type HIV1 reverse transcriptase by [3H]dTTP poly(rA)/oligo(dT) incorporation at 400 uM; how it was run: as §2
[12] = tested on: Human immunodeficiency virus 1; test: Antiviral activity against wild type HIV1 NL4-3 infected MT4 cells by MTT method at 2.3 uM; type: functional; settings: Human immunodeficiency virus 1, NL4-3, MT4
How it was run: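 MT-4 cells infected with HIV-1 NL4-3 and exposed to drug. Viable cells measured by MTT assay at day 5 post-infection. Result given as percent inhibition of HIV-induced cell death at the stated micromolar concentration. Mean of at least two experiments.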

[13] = tested on: MT4; test: Cytotoxicity against MT4 cells by MTT method at 11 uM; type: functional, Homo sapiens
[14] = tested on: Human immunodeficiency virus type 1 reverse transcriptase (Human immunodeficiency virus 1), Q72547 [K103N]
[15] = tested on: Human immunodeficiency virus type 1 reverse transcriptase (Human immunodeficiency virus 1), Q72547 [Y181I]

Row | Structure (SMILES) | inhibition at 11 µM [1] | CC50 [2] | ID50 [3] | EC50 [4] | ID50 [5] | EC50 [6] | EC50 [7] | ID50 [8] | inhibition at 62 µM [9] | EC50 [10] | ID50 [11] | inhibition at 2.3 µM [12] | Activity [13] | ID50 [14] | ID50 [15]
1 | CCCCOc1ccc(CSc2nc(O)c(C)c(Cc3c(Cl)cccc3Cl)n2)cc1 | 34% | 3.1 µM | inactive | > 3.1 µM | inactive | > 3.1 µM | > 3.1 µM | 2.8 µM | – | – | – | – | – | – | –
2 | Cc1c(O)nc(SCc2ccc(C(C)C)cc2)nc1Cc1c(F)cccc1F | – | > 62 µM | inactive | – | inactive | > 62 µM | 0.58 µM | 3 µM | 33% | 16 µM | – | – | – | – | –
3 | Cc1c(O)nc(SCc2ccc(C(C)C)cc2)nc1Cc1c(Cl)cccc1Cl | – | – | inactive | > 58 µM | inactive | > 58 µM | – | – | – | > 57 µM | inactive | 35% | 45% | – | –
4 | COc1ccc(CCCSc2nc(O)c(C)c(Cc3c(Cl)cccc3Cl)n2)cc1 | – | 1 µM | – | > 1 µM | – | > 1 µM | 0.00044 µM | 0.037 µM | – | 0.11 µM | – | – | – | 0.5 µM | 0.3 µM
